Assay results: ChEMBL document CHEMBL1255483, “Intra- and extracellular activities of dicloxacillin against Staphylococcus aureus in vivo and in vitro” (Antimicrob Agents Chemother, 2010)
Values after ≈ are worked out from the molar mass of the structure shown. Active and inactive are the calls of the source. The rule behind the calls is not given here.

What was measured:
Staphylococcus aureus [1] = experiment: Bacteriostatic activity against Staphylococcus aureus ATCC 25923 at MIC between 5 to 24 hrs; assay type: functional, organism-based
Method in brief: (§1)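 Extracellular broth time- and concentration-kill test. The inoculum was ~10⁶ CFU/ml, exposed to a wide range of DCX concentrations, with CFU counted after 5 and 24 h. The read-out was Δlog CFU/ml versus time zero (mean ± SD, n = 3). A sigmoidal fit with slope 1 gave Emax and EC50. Cstatic was read by graphical interpolation as the concentration giving no change from the inoculum.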

Mus musculus [2] = organism: Mus musculus; experiment: Protein binding in NMRI mouse infected with Staphylococcus aureus E19977 at 270 mg/l by ultrafiltration; assay type: ADME, organism-based; conditions: in vivo
Method in brief: (§2)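 Plasma binding was measured by ultrafiltration. EDTA blood from healthy mice, or from NMRI mice infected intraperitoneally for 6 h with E19977, was spiked with DCX at 10–400 mg/liter, with PBS controls. Samples were held 1 h at 37°C, then centrifuged through 30-kDa filters at 3,000 × g for 8 min at 37°C. Total and filtrate drug were measured by S. lutea bioassay.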

[3] = AUC (24 hrs) in NMRI mouse at 30 mg/kg, sc; assay type: ADME, organism-based; design: time < 24 hr, dose 30 mg/kg, route subcutaneous; conditions: plasma
Method in brief: (§3)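 Single subcutaneous DCX doses given to NMRI mice. Blood was collected into EDTA tubes, and plasma drug was assayed by microbiological bioassay with S. lutea ATCC 9391 (detection limit 1.5 mg/liter, linear to 100 mg/liter). Values came from noncompartmental analysis. Terminal half-life was fitted monoexponentially to the last four time points. AUC24 combined the trapezoidal rule over mean points with exact integration of the fitted curve extrapolated to 24 h.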

[4] = fT>MIC in Staphylococcus aureus E19977 infected NMRI mouse at 200 mg/kg administered every 4 hrs; assay type: functional
Method in brief: (§4)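 Calculated percentage of 24 h at steady state that free plasma DCX exceeds the strain MIC (microdilution, pH 7.4). Concentrations were simulated from single subcutaneous dose plasma curves in NMRI mice (S. lutea bioassay), adjusted with a square-root model of concentration-dependent free fraction from ultrafiltration. The regimen was dosed subcutaneously in mice infected intraperitoneally with 10^7.4 CFU, and peritoneal CFU were read after 24 h of therapy.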

[5] = Ratio of fAUC (24 hrs) in NMRI mouse at 200 mg/kg administered every 4 hrs to MIC for Staphylococcus aureus E19977; assay type: functional
Method in brief: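 Computed from modelled dosing regimens, not measured directly. Single subcutaneous doses were given to NMRI mice, and plasma was assayed by S. lutea bioassay. AUC24 came from noncompartmental analysis, with terminal exponential extrapolation to 24 h. The free fraction came from a square-root fit to ultrafiltration protein-binding data, with saturable binding included. MIC was by broth microdilution.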

Mus musculus [6] = organism: Mus musculus; experiment: Protein binding in NMRI mouse at 180 mg/l by ultrafiltration; assay type: ADME, organism-based; conditions: in vivo; method in brief: as §2
[7] = Ratio of fAUC (24 hrs) in NMRI mouse at 160 mg/kg administered every 3 hrs to MIC for Staphylococcus aureus E19977; assay type: functional
Method in brief: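 Free-drug AUC24/MIC was modelled for repeated subcutaneous regimens. Single-dose NMRI plasma concentration-time curves were combined with the best-fitting square-root expression for the concentration-dependent free fraction. The result was divided by the E19977 MIC.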

[8] = AUC (24 hrs) in NMRI mouse at 1200 mg/kg, sc; assay type: ADME, organism-based; design: time < 24 hr, dose 1200 mg/kg, route subcutaneous; conditions: plasma
[9] = Ratio of fCmax in NMRI mouse at 120 mg/kg administered every 24 hrs to MIC for Staphylococcus aureus E19977; assay type: functional
Method in brief: (§5)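 Free Cmax/MIC was modelled, not measured. Single-dose subcutaneous plasma curves from NMRI mice were projected to the multiple-dose regimens. Free fraction came from a square-root fit of unbound fraction versus total concentration. Binding was measured by ultrafiltration of mouse plasma spiked with 10–400 mg/liter and held 1 h at 37°C. MIC was for strain E19977.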

[10] = fT>MIC in Staphylococcus aureus E19977 infected NMRI mouse at 240 mg/kg administered every 6 hrs; assay type: functional; method in brief: as §4
[11] = Ratio of fAUC (24 hrs) in NMRI mouse at 240 mg/kg administered every 6 hrs to MIC for Staphylococcus aureus E19977; assay type: functional
Method in brief: (§6)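 Modeled free AUC over 24 h divided by the MIC, not measured directly. Single subcutaneous DCX doses were given to NMRI mice, and plasma was assayed by S. lutea bioassay. Noncompartmental analysis used trapezoidal mean points plus a fitted monoexponential extrapolated to 24 h. Free fraction came from a square-root fit to plasma ultrafiltration binding (10–400 mg/liter spike, 1 h, 37°C). The MIC was measured by broth microdilution at pH 7.4.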

Staphylococcus aureus [12] = experiment: Bacteriostatic activity against Staphylococcus aureus E19977 infected in human THP-1 cells after 24 hrs; assay type: functional
Method in brief: (§7)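 Human THP-1 macrophages were infected with opsonized S. aureus at 4 bacteria per macrophage for 45 min. Non-phagocytized bacteria were removed by washing and a brief incubation in PBS with gentamicin 50 mg/liter. Cells were then incubated up to 24 h with DCX over a wide range of extracellular concentrations. The read-out was Δlog CFU per mg cell protein versus time zero (n = 3), with sigmoidal fitting and Cstatic by interpolation.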

[13] = Ratio of fCmax in NMRI mouse at 240 mg/kg administered every 6 hrs to MIC for Staphylococcus aureus E19977; assay type: functional; method in brief: as §5
[14] = Ratio of fAUC (24 hrs) in NMRI mouse at 80 mg/kg administered every 3 hrs to MIC for Staphylococcus aureus E19977
[15] = fT>MIC in Staphylococcus aureus E19977 infected NMRI mouse at 30 mg/kg administered every 2 hrs; assay type: functional; method in brief: as §4
Staphylococcus aureus [16] = experiment: Antimicrobial activity against Staphylococcus aureus ATCC 25923 by broth microdilution method at pH 7.4
[17] = Half-life in NMRI mouse at 30 mg/kg, sc; assay type: ADME, organism-based; design: dose 30 mg/kg, route subcutaneous; conditions: in vivo; method in brief: as §3
Staphylococcus aureus [18] = experiment: Bactericidal activity against Staphylococcus aureus E19977 infected in human THP-1 cells assessed as log change in bacterial count after 24 hrs; assay type: functional; method in brief: as §7
Staphylococcus aureus [19] = experiment: Bactericidal activity against Staphylococcus aureus E19977 assessed as log change in bacterial count after 24 hrs; assay type: functional; method in brief: as §1
[20] = fT>MIC in Staphylococcus aureus E19977 infected NMRI mouse at 200 mg/kg administered every 6 hrs; assay type: functional; method in brief: as §4
[21] = Cmax in NMRI mouse at 1200 mg/kg, sc; assay type: ADME, organism-based; design: dose 1200 mg/kg, route subcutaneous; conditions: in vivo
Staphylococcus aureus [22] = experiment: Antimicrobial activity against Staphylococcus aureus ATCC 25923 after 24 hrs; assay type: functional, organism-based; conditions: ATCC 25923, 24 h; method in brief: as §1
Mus musculus [23] = organism: Mus musculus; experiment: Protein binding in NMRI mouse at 400 mg/l by ultrafiltration; assay type: ADME, organism-based; conditions: in vivo; method in brief: as §2
[24] = Ratio of fCmax in NMRI mouse at 200 mg/kg administered every 4 hrs to MIC for Staphylococcus aureus E19977; assay type: functional; method in brief: as §5
[25] = Ratio of fCmax in NMRI mouse at 160 mg/kg administered every 3 hrs to MIC for Staphylococcus aureus E19977; assay type: functional; method in brief: as §5
THP-1 = experiment: Cytotoxicity against human THP1 cells at 500 mg/L after 24 hrs by trypan blue exclusion method; assay type: cell-based; conditions: thp-1, 24 h
Method in brief: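 THP-1 macrophage viability was checked by trypan blue exclusion after 24 h of exposure to DCX at concentrations up to 500 mg/liter.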

[26] = Ratio of fAUC (24 hrs) in NMRI mouse at 200 mg/kg administered every 6 hrs to MIC for Staphylococcus aureus E19977; assay type: functional; method in brief: as §6

## Cc1onc(-c2c(Cl)cccc2Cl)c1C(=O)N[C@@H]1C(=O)N2[C@@H]1SC(C)(C)[C@@H]2C(=O)O [DICLOXACILLIN]
Staphylococcus aureus [1]
  Activity: Active
Mus musculus [2]
  Activity: 80.7%
[3]
  AUC at 24 h: 21.4 µg·h/mL
[4]
  fT>MIC: 86.25%
[5]
  fAUC/MIC: 616.07 h
Mus musculus [6]
  Activity: 87.2%
[7]
  fAUC/MIC: 556.4 h
[8]
  AUC at 24 h: 190 µg·h/mL
[9]
  Ratio: 61.6
[10]
  fT>MIC: 65.28%
[11]
  fAUC/MIC: 572.83 h
Staphylococcus aureus [12]
  Activity: 0.89 mg/L
[13]
  Ratio: 136.18
[14]
  fAUC/MIC: 168.69 h
[15]
  fT>MIC: 45.83%
Staphylococcus aureus [16]
  MIC: 0.125 mg/L (≈ 0.266 µM)
[17]
  half-life: 19 min
Staphylococcus aureus [18]
  Emax: -1.01 deltalog10CFU/ml
Staphylococcus aureus [19]
  Emax: -3.81 deltalog10CFU/ml
[20]
  fT>MIC: 57.5%
[21]
  Cmax: 222 µg/mL
Staphylococcus aureus [22]
  EC50: 0.06 mg/L (≈ 0.128 µM)
Mus musculus [23]
  Activity: 83.7%
[24]
  Ratio: 101.92
[25]
  Ratio: 81.58
THP-1
  Activity: Non-toxic
[26]
  fAUC/MIC: 411.61 h
